Laboratory results published in ChEMBL document CHEMBL2016528, “Synthesis and biological evaluation of bifendate-chalcone hybrids as a new class of potential P-glycoprotein inhibitors” (Bioorg Med Chem, 2012).
Activity calls are given as the source filed them. The rule behind the calls is not given here.

Columns and labels:
[1] = Cytotoxicity against human K562/A02 cells overexpress P-gp after 72 hrs by MTS assay; assay type: ADME, cell-based; settings: K562/A02, 72 h
How it was run: (§1)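 Cells (1×10⁴/well) seeded and grown 24 h, then exposed to a range of compound concentrations for 72 h at 37 °C, 5% CO₂. MTS added for 3 h, absorbance read at 490 nm. IC50 = concentration giving 50% growth decrease, taken from dose–response curves; mean of triplicate experiments. K562/A02 is the adriamycin-induced P-gp-overexpressing subline.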

K562 [2] = assay: Cytotoxicity against human K562 cells after 72 hrs by MTS assay; assay type: cell-based; settings: K562, 72 h; how it was run: as §1
K562 [3] = assay: Potentiation of adriamycin-induced cytotoxicity against human K562 cells at 2.5 to 10 uM after 72 hrs by MTS assay; assay type: functional, cell-based
How it was run: (§2)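 ADR at 3.5 µM (K562/A02) or 0.2 µM (K562), alone or combined with compound at 2.5, 5 or 10 µM, for 72 h. Survival measured by MTS and given as percent growth of untreated control. Mean ± S.D. of three independent experiments; statistics versus ADR alone.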

[4] = Effect on P-gp ATPase activity assessed as relative light units at 40 uM by P-gp-GloTM assay (reference value: 242328 +/- 1398 RLU)
K562/A02 [5] = assay: Inhibition of Pgp-mediated rhodamine 123 efflux in human K562/A02 cells assessed as intracellular rhodamine 123 accumulation preincubated for 30 mins measured after 60 mins by fluorescence microscopy relative to control; assay type: cell-based
How it was run: (§3)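 Efflux assay: K562/A02 cells incubated 30 min with 0.5 µM rhodamine 123 plus compound (0.33, 3.3 or 10 µM). Cells washed twice with PBS, resuspended in medium and left 60 min at 37 °C to efflux dye. Retained dye viewed by fluorescence microscopy, with flow cytometry in parallel; 0.1% DMSO as vehicle control.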

[6] = target: T1, ATP-dependent translocase ABCB1 (Homo sapiens, UniProt P08183); assay: Inhibition of P-glycoprotein in human K562/A02 cells assessed as potentiation of adriamycin-induced cytotoxicity at 10 uM preincubated for 24 hrs followed by washout before addition of adriamycin measured after 72 hrs by MTS assay (reference value: 33.59 uM); assay type: cell-based; settings: k562/a02, 72 h
T1 sequence (P08183 whole entry): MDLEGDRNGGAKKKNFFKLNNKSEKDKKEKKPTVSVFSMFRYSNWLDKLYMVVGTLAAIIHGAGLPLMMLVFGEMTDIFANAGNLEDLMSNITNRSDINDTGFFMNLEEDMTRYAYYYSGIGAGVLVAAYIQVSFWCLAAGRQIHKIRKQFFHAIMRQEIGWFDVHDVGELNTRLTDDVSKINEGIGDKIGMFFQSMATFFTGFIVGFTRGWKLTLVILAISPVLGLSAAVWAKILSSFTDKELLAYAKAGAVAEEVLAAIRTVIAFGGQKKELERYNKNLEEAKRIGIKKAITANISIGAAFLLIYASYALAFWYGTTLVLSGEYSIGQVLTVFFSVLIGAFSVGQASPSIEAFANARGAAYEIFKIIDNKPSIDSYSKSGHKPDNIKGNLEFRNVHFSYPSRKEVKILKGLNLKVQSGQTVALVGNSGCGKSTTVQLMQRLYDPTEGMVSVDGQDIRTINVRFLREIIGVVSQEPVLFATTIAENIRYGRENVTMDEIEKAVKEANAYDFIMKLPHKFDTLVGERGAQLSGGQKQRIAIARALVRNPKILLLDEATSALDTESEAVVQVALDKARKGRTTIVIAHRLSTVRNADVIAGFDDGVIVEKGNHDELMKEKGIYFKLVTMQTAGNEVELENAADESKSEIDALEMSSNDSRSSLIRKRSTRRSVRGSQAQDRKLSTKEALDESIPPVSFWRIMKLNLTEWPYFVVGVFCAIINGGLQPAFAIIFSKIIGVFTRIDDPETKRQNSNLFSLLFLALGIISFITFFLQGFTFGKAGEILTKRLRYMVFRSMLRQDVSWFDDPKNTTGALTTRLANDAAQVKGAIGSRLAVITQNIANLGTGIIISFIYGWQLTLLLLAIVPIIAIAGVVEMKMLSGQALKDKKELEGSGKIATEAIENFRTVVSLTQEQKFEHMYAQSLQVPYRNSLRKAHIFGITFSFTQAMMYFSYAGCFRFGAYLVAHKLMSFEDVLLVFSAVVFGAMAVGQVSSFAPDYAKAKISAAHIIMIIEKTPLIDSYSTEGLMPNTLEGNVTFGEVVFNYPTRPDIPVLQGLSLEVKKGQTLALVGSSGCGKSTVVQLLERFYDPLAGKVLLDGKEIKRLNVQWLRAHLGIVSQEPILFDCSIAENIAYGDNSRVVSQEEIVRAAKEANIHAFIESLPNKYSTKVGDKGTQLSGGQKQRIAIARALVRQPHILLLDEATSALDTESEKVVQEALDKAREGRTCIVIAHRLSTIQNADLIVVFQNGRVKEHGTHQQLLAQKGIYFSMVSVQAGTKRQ
How it was run: (§4)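 K562/A02 cells (1×10⁵/well) cultured overnight, then treated with 10 µM compound for 24 h. Washed three times with PBS and moved to compound-free medium. ADR at various concentrations added 0, 6, 12 or 24 h after removal, then 72 h further incubation. Read by MTS at 490 nm; ADR IC50 derived; mean ± S.E. of triplicates.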

K562 [7] = assay: Induction of rhodamine-123 accumulation in human K562 cells preincubated for 1 hr prior rhodamine 123 addition measured after 30 mins by flow cytometry relative to control; assay type: functional, cell-based
How it was run: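 Cells (1×10⁶) pre-incubated with compound or 0.1% DMSO vehicle at 37 °C for 1 h. Rhodamine 123 then added to 0.5 µM for 30 min. Cell-associated fluorescence read by flow cytometry. Fold change = fluorescence divided by that of DMSO control cells; mean ± S.D. of three independent experiments.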

[8] = target: T1, ATP-dependent translocase ABCB1; assay: Inhibition of P-glycoprotein in human K562/A02 cells assessed as potentiation of adriamycin-induced cytotoxicity by measuring survival rate at 2.5 uM after 72 hrs by MTS assay (reference value: 95%); assay type: cell-based; settings: k562/a02, 72 h; how it was run: as §2
[9] = Cytotoxicity against human K562/A02 cells assessed as survival rate at 10 uM after 72 hrs by MTS assay; assay type: cell-based; settings: read-out: Activity
How it was run: (§5)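 K562 and K562/A02 cells given compound alone at 10 µM for 72 h. Survival measured by MTS and expressed as percent of untreated control. Three independent experiments.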

[10] = target: T1, ATP-dependent translocase ABCB1; assay: Inhibition of P-glycoprotein in human K562/A02 cells assessed as potentiation of adriamycin-induced cytotoxicity at 10 uM preincubated for 24 hrs followed by washout addition of adriamycin at 24 hrs post washout measured after 72 hrs by MTS assay (reference value: 51.67 uM); assay type: cell-based; settings: k562/a02, 72 h; how it was run: as §4
[11] = target: T1, ATP-dependent translocase ABCB1; assay: Inhibition of P-glycoprotein in human K562/A02 cells assessed as potentiation of adriamycin-induced cytotoxicity by measuring survival rate at 10 uM after 72 hrs by MTS assay (reference value: 95%); assay type: cell-based; settings: k562/a02, 72 h
[12] = Growth inhibition of human K562 cells at 10 uM after 72 hrs by MTS assay; assay type: cell-based; settings: read-out: GI; how it was run: as §5
[13] = Down regulation of P-gp level in human K562/A02 cells at 10 uM after 72 hrs by Western blotting analysis; assay type: functional, cell-based
[14] = target: T1, ATP-dependent translocase ABCB1; assay: Inhibition of P-glycoprotein in human K562/A02 cells assessed as potentiation of adriamycin-induced cytotoxicity by measuring survival rate at 5 uM after 72 hrs by MTS assay (reference value: 95%); assay type: cell-based; settings: k562/a02, 72 h; how it was run: as §2
[15] = target: T1, ATP-dependent translocase ABCB1; assay: Inhibition of P-glycoprotein in human K562/A02 cells assessed as potentiation of adriamycin-induced cytotoxicity at 10 uM preincubated for 24 hrs followed by washout addition of adriamycin at 6 hrs post washout measured after 72 hrs by MTS assay (reference value: 35.15 uM); assay type: cell-based; settings: k562/a02, 72 h; how it was run: as §4
[16] = Growth inhibition of human K562/A02 cells at 10 uM after 72 hrs by MTS assay; assay type: cell-based; settings: read-out: GI; how it was run: as §5
[17] = target: T1, ATP-dependent translocase ABCB1; assay: Inhibition of P-glycoprotein in human K562/A02 cells assessed as potentiation of adriamycin-induced cytotoxicity at 2.5 to 10 uM after 72 hrs by MTS assay; assay type: cell-based; settings: k562/a02, 72 h; how it was run: as §2
[18] = target: T1, ATP-dependent translocase ABCB1; assay: Inhibition of P-glycoprotein in human K562/A02 cells assessed as potentiation of adriamycin-induced cytotoxicity at 10 uM preincubated for 24 hrs followed by washout addition of adriamycin at 12 hrs post washout measured after 72 hrs by MTS assay (reference value: 54.11 uM); assay type: cell-based; settings: k562/a02, 72 h; how it was run: as §4
[19] = Down regulation of P-gp mRNA level in human K562/A02 cells at 10 uM after 72 hrs by RT-PCR analysis; assay type: functional, cell-based
K562/A02 [20] = assay: Inhibition of Pgp-mediated rhodamine 123 efflux in human K562/A02 cells assessed as intracellular rhodamine 123 accumulation at 3.3 uM preincubated for 30 mins measured after 60 mins by fluorescence microscopy relative to control; assay type: cell-based; how it was run: as §3
P-glycoprotein (P-gp) = assay: Ratio of IC50 for human K562/A02 cells overexpress P-gp to IC50 for human K562 cells; assay type: cell-based; settings: K562/A02 cells overexpressing P-gp and parental K562 cells, read-out: Ratio IC50
K562/A02 [21] = assay: Growth inhibition of human K562/A02 cells at 3.5 uM after 72 hrs by MTS assay; assay type: functional, cell-based; how it was run: as §2
K562 [22] = assay: Growth inhibition of human K562 cells at 0.2 uM after 72 hrs by MTS assay; assay type: functional, cell-based; how it was run: as §2
[23] = Effect on P-gp ATPase activity assessed as relative light units at 200 uM by P-gp-GloTM assay
How it was run: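 P-gp ATPase measured by luminescence of remaining ATP; RLU inversely related to ATPase activity. Means of three separate experiments; Student's t test against untreated.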

Compound | IC50 [1] | IC50 (K562 [2]) | Activity (K562 [7]) | inhibition at 72 h, 10 µM [12] | inhibition at 72 h, 10 µM [16] | also measured
COC(=O)c1cc(OC)c2c(c1-c1c(/C=C/C(=O)c3ccc(OC)cc3)cc(OC)c3c1OCO3)OCO2 | > 100 µM | > 100 µM | – | – | – | –
COC(=O)c1cc(OC)c2c(c1-c1c(C(=O)OC)cc(OC)c3c1OCO3)OCO2 [BIFENDATE] | > 100 µM | > 100 µM | – | – | – | –
COC(=O)c1cc(OC)c2c(c1-c1c(/C=C/C(=O)c3cc(C)ccc3C)cc(OC)c3c1OCO3)OCO2 | > 200 µM | > 200 µM | inactive | < 10% | < 10% | Activity (K562 [3]): inactive; RLU [4]: 271000; inhibition (K562/A02 [5]): Dose-dependent effect; inhibition (INH) [6]: Active; Activity [8]: 46%; viability at 72 h, 10 µM [9]: 95%; inhibition (INH) [10]: Active; Activity [11]: 5%; Activity [13]: inactive; Activity [14]: 20%; inhibition (INH) [15]: Active; inhibition (INH) [17]: Active; inhibition (INH) [18]: Active; Activity [19]: inactive; inhibition (K562/A02 [20]): Active
COc1cccc2c1C(=O)c1c(O)c3c(c(O)c1C2=O)C[C@@](O)(C(=O)CO)C[C@@H]3O[C@H]1C[C@H](N)[C@H](O)[C@H](C)O1 [DOXORUBICIN] | 46.7 µM | 0.43 µM | – | – | – | selectivity ratio (P-glycoprotein (P-gp)): 108; growth inhibition (GI) (K562/A02 [21]): inactive; growth inhibition (GI) (K562 [22]): inactive
COC(=O)c1cc(OC)c2c(c1-c1c(/C=C/C(=O)c3ccc(O)cc3)cc(OC)c3c1OCO3)OCO2 | > 100 µM | > 100 µM | – | – | – | –
COC(=O)c1cc(OC)c2c(c1-c1c(/C=C(\C#N)C(=O)c3ccc(C)cc3)cc(OC)c3c1OCO3)OCO2 | 48.4 µM | 61.3 µM | – | – | – | –
SODIUM ORTHOVANAD | – | – | – | – | – | RLU [23]: 282000
COC(=O)c1cc(OC)c2c(c1-c1c(/C=C/C(=O)c3cc(OC)ccc3OC)cc(OC)c3c1OCO3)OCO2 | > 200 µM | > 200 µM | inactive | < 10% | < 10% | Activity [13]: inactive; inhibition (INH) [17]: Active; Activity [19]: inactive
COC(=O)c1cc(OC)c2c(c1-c1c(/C=C/C(=O)c3ccccc3)cc(OC)c3c1OCO3)OCO2 | > 100 µM | > 100 µM | – | – | – | –
COC(=O)c1cc(OC)c2c(c1-c1c(/C=C/C(=O)c3ccccc3OC)cc(OC)c3c1OCO3)OCO2 | > 200 µM | > 200 µM | inactive | < 10% | < 10% | Activity [13]: inactive; inhibition (INH) [17]: Active; Activity [19]: inactive
COC(=O)c1cc(OC)c2c(c1-c1c(/C=C/C(=O)c3cc(OC)c(OC)c(OC)c3)cc(OC)c3c1OCO3)OCO2 | > 200 µM | 172 µM | inactive | < 10% | < 10% | –
COC(=O)c1cc(OC)c2c(c1-c1c(/C=C/C(=O)c3ccc([N+](=O)[O-])cc3)cc(OC)c3c1OCO3)OCO2 | > 100 µM | 73.4 µM | – | – | – | –
COC(=O)c1cc(OC)c2c(c1-c1c(/C=C(\C#N)C(=O)c3cc(OC)c(OC)c(OC)c3)cc(OC)c3c1OCO3)OCO2 | 38.9 µM | 60.3 µM | – | – | – | –
COC(=O)c1cc(OC)c2c(c1-c1c(/C=C/C(=O)c3ccc(OC)cc3OC)cc(OC)c3c1OCO3)OCO2 | > 100 µM | > 100 µM | – | – | – | –
COC(=O)c1cc(OC)c2c(c1-c1c(/C=C(\C#N)C(=O)c3ccc(OC)cc3)cc(OC)c3c1OCO3)OCO2 | 37.2 µM | > 100 µM | – | – | – | –
COc1ccc(CCN(C)CCCC(C#N)(c2ccc(OC)c(OC)c2)C(C)C)cc1OC (stereo not given) | – | – | inactive | < 10% | < 10% | Activity (K562 [3]): inactive; inhibition (INH) [6]: Active
